Screening results from PubChem BioAssay.
In the library only some 2.7% were active in any assay of this set; here they are far more common.
PAFAH2 inh: PAFAH2 (human) inhibition. recombinant PAFAH2, FP-rhodamine activity probe, fluorescence polarization. Q99487. AID 492956. hit rate 0.99% among 340,000. inhibition, % at 3.39 µM;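 active = inhibition above the mean over all tested compounds plus 3 SD, cut at about 30% in these data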;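 also: inhibitors block probe labeling of enzyme so polarization drops; 0% = enzyme with DMSO and 100% = wells lacking PAFAH2 protein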
RBBP9 inh: human RBBP9 hydrolase inhibition. O75884. recombinant RBBP9, FP-Rh probe fluorescence polarization. inhibition, % at 7.94 µM. hit rate 0.2% among 220,000;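 active = inhibition above the campaign mean of all tested compounds plus 3 SD, cut at about 14% in these data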;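 also: plate controls were DMSO wells with RBBP9 for no effect and wells lacking RBBP9 protein for full effect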
Target sequence (O75884 whole entry, looked up): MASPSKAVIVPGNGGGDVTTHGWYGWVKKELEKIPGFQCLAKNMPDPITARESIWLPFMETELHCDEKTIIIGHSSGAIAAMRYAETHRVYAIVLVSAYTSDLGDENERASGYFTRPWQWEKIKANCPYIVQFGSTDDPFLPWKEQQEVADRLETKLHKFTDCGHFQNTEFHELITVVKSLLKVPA
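Test system: recombinant human RBBP9; Timing: 30 min then 45 min, 25 °C; Detection: fluorescence polarization; Control set: RBBP9 with DMSO as uninhibited control, no-protein wells as full inhibition; Compound dosing: one concentration, 7.94 µM nominal, 0.794% DMSO; Probe or stimulus: FP-Rh activity-based probe, 375 nM before mixing.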
PAFAH1B3 FP inh: blocks human PAF acetylhydrolase 1B catalytic subunit 3; Q15102; recombinant PAFAH1B3, FP-rhodamine probe, fluorescence polarization; inhibition, % at 3.39 µM; hit rate 0.28% among 340,000;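 active = inhibition above the screen-wide average of all tested compounds plus 3 SD, cut at about 25% in these data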;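 also: 0% = enzyme with DMSO only and 100% = wells lacking PAFAH1B3 protein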
Target sequence (Q15102 whole entry, looked up): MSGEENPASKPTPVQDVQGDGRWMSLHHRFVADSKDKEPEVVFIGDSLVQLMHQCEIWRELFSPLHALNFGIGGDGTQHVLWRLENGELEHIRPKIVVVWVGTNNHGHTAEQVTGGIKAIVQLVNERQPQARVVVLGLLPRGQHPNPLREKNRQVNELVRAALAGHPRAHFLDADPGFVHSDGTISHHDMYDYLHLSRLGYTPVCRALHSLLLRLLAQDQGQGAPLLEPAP
pPAFAH inh: inhibitors of human plasma PAF acetylhydrolase (pPAFAH); AID 463082; recombinant pPAFAH, FP-rhodamine probe fluorescence polarization; inhibition, % at 3.39 µM; hit rate 1.5% among 330,000;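 active = inhibition above the mean inhibition across the screen plus 3 SD, cut at about 25% in these data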;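 also: inhibitors block binding of the rhodamine activity-based probe so polarization drops; 0% = enzyme with DMSO and 100% = wells lacking pPAFAH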
PAFAH1B2 inh: inhibitors of human PAFAH1B2. recombinant PAFAH1B2, FP-rhodamine activity probe, fluorescence polarization. AID 492953. hit rate 1.2% among 340,000. P68402. inhibition, % at 3.39 µM;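 active = inhibition above the mean of all tested compounds plus 3 SD, cut at about 24% in these data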;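 also: 0% = enzyme with DMSO and 100% = wells lacking PAFAH1B2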
Target sequence (P68402 whole entry, looked up): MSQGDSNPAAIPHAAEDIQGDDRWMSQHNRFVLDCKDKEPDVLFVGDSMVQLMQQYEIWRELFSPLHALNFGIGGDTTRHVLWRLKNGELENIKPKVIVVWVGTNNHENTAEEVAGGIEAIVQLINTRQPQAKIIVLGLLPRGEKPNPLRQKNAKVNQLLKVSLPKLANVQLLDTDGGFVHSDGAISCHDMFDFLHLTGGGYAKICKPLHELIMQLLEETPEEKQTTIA
PAFAH2 confirm: PAFAH2 (human) inhibition, confirmed; shares compounds with PAFAH2 inh; hit rate 65% among 2,300; inhibition, % at 3.39 µM; recombinant PAFAH2, FP-rhodamine activity probe, fluorescence polarization; AID 493030;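 active = mean inhibition over three repeats above a set limit taken from the earlier primary screen, cut at about 30% in these data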;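 also: inhibitor blocks binding of rhodamine activity probe so polarization falls; 0% = enzyme with DMSO and 100% = wells lacking PAFAH2 protein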
Starred values were filed as active, the others as inactive; / = not tested or not shown.

SMILES | PAFAH2 inh | RBBP9 inh | PAFAH1B3 FP inh | pPAFAH inh | PAFAH1B2 inh | PAFAH2 confirm
O=C(COC(=O)c1ccc(O)cc1)Nc1ccc(S(=O)(=O)N2CCOCC2)cc1 | 1 | / | 5 | -2 | 2 | /
CC1=C(C(=O)OCc2ccccc2)C(c2ccccc2OC(F)F)NC(=O)N1 (stereo not given) | -1 | -10 | -2 | -1 | -1 | /
Cc1cccc(Nc2nc(-c3ccc(F)c(C)c3)cs2)n1 | 2 | / | 1 | 11 | 8 | /
O=C(C[C@H]1C/C=C\CC[C@H](Cc2ccc(F)cc2)C(=O)OC[C@@H]2CCCN2C1=O)N[C@H](CO)Cc1ccccc1 | -2 | / | 12 | 6 | 4 | /
O=C(COC(=O)/C=C/c1ccccc1)Nc1cccc(Oc2ccccc2)c1 | 36* | -3 | -3 | -6 | -17 | 32*
CC(C)CNC(=O)COC(=O)c1cccc(S(=O)(=O)NCC(F)(F)F)c1 | 31* | -2 | 4 | 13 | 2 | 20
COc1cccc(OC)c1OCC(=O)Nc1ccc(S(=O)(=O)N2CCCC2)cc1 | 6 | / | 10 | 1 | 6 | /
C/C=C/C(=O)OCC(=O)Nc1cccc(Br)c1 | 82* | -5 | 2 | 5 | 1 | 73*
COc1ccc(C(=O)COC(=O)c2ccc(N(C)C)cc2)cc1 | 5 | -8 | -1 | 6 | -2 | /
Cc1cccc(C(C)C)c1NC(=O)COC(=O)CN1C(=O)C2CC=CCC2C1=O (stereo not given) | 53* | / | 4 | 4 | 2 | 37*
C=CCNc1nnc(Cc2ccc(F)cc2)c(=O)[nH]1 | -6 | / | 1 | 0 | 0 | /
O=c1[nH]nc(CNc2ccc(C(F)(F)F)cc2)c2ccccc12 | 50* | -9 | -1 | 3 | 1 | 34*
O=C(COC(=O)C1CC2C=CC1C2)NCc1ccccc1Cl (stereo not given) | 45* | -13 | 2 | 16 | 8 | 44*
CS(=O)(=O)Nc1ccc(C2=NN(C(=O)c3cccc(F)c3)C(c3cccs3)C2)cc1 (stereo not given) | -5 | / | 12 | 4 | 4 | /
CCC(CC)C(=O)Nc1ccc(C)cc1O | 0 | -5 | 1 | 1 | 4 | /
CC1CC(C)(C)NC(=S)N1CCC(=O)NCc1ccc(Cl)cc1 (stereo not given) | -6 | 0 | -1 | 3 | 4 | /
CC1CC(C)CN(S(=O)(=O)c2ccc3c(c2)C(C)(C)C(=O)N3C)C1 (stereo not given) | 1 | / | 4 | 4 | 6 | /
CCC(C)c1ccc(NC(=O)COC(=O)C2=COCCO2)cc1 (stereo not given) | 69* | 6 | -3 | 2 | 3 | 58*
O=C1CCn2c1c(O)c1ccccc1c2=O | 12 | / | 8 | / | 4 | /
C=CCn1c(C)cc(C(=O)COC(=O)c2ccc3c(c2)NC(=O)CS3)c1C | 41* | -5 | 13 | 11 | 5 | 28
O=C(COC(=O)/C=C/c1cccc(Cl)c1)NC1CC1 | 31* | / | 1 | 2 | 1 | 19
O=C(COC(=O)c1ccc(F)c(S(=O)(=O)N2CCCCC2)c1)NCc1ccc(F)cc1 | 32* | -1 | 7 | 8 | 1 | 17
CCOC(=O)NC(CC(=O)O)c1ccc(OCC)cc1 (stereo not given) | 2 | -2 | 8 | 3 | -1 | /
COc1ccccc1CNC(=O)COC(=O)/C=C/c1cccs1 | 50* | -7 | 6 | 14 | 5 | 37*
Cc1cccc(Nc2sc(C(=O)c3cc4cc(Cl)ccc4o3)c(N)c2C#N)c1 | 6 | -2 | 5 | 6 | 1 | /
SMILES | PAFAH2 inh | RBBP9 inh | PAFAH1B3 FP inh | pPAFAH inh | PAFAH1B2 inh | PAFAH2 confirm
Cc1cccc(Nc2nnc(SCC(=O)Nc3ccc(C(=O)O)cc3)s2)c1 | -3 | -12 | 3 | 4 | 2 | /
COc1ccccc1C(=O)OCC(=O)NC1CCCC1 | 38* | / | 6 | 5 | 11 | 22
O=S(=O)(O)c1cccc2cccc(Nc3ccccc3)c12 | 31* | / | 13 | 22 | 5 | 7
O=C(CSCc1ccc(F)cc1)NCc1ccc2c(c1)OCO2 | 2 | -2 | -3 | 12 | 2 | /
O=C(COC(=O)c1ccc(Cl)nc1)Nc1ccc2c(c1)CCC2 | 42* | / | 10 | -2 | -8 | 32*
COc1ccc(S(=O)(=O)N/N=C(/C)c2ccncc2)c(OC)c1 | 2 | / | 4 | -1 | -1 | /
CC(C)n1c(N2CCN(C(=O)N3CCCCC3)CC2)nc2ccccc21 | 33* | 5 | 1 | 8 | 7 | 18
C=CCn1c(SCC(=O)NC2CCCC2)nnc1-c1ccccn1 | -1 | / | -4 | 0 | 0 | /
CCN(CC)CCCn1c2c(c(SCC(=O)Nc3cccc(C)c3C)nc1=O)CCC2 | -2 | / | 5 | -2 | -5 | /
CCc1ccc(NC(=O)COC(=O)/C=C/c2ccco2)cc1 | 73* | / | 3 | 15 | 2 | 73*
O=C(COC(=O)/C=C/c1ccccc1Cl)NCCc1ccc(Cl)cc1Cl | 66* | -1 | 6 | 6 | 1 | 52*
COc1ccc(CN2C(=O)c3ccccc3C2=O)cc1C(=O)OCC(=O)NC1CCCCC1 | 52* | 1 | 4 | 21 | -1 | 45*
O=C(COC(=O)c1ccc(F)c(S(=O)(=O)N2CCOCC2)c1)NCCc1ccc(F)cc1 | 30* | / | 1 | 5 | -3 | 21
CCOC(=O)CC(=O)CSc1ncnc2c1nnn2-c1ccccc1 | 3 | / | 5 | 3 | 1 | /
O=c1oc(-c2ccccc2)nc2ccsc12 | 44* | -12 | 4 | 1 | -4 | 30*
CC(c1ccco1)N(C(=O)c1ccccc1NS(=O)(=O)c1cc([N+](=O)[O-])ccc1Cl)c1ccccn1 (stereo not given) | 63* | -5 | -2 | 7 | 1 | 71*
O=C(COC(=O)C1CCCCC1)Nc1cccc(Br)c1 | 77* | / | 4 | 7 | -2 | 71*
COc1ccccc1/C=C/C(=O)OCC(=O)NC1CCS(=O)(=O)C1 (stereo not given) | 14 | / | 11 | -1 | 3 | /
CCCc1nc2nc(C)c(NS(=O)(=O)c3ccc(C(C)(C)C)cc3)c(=O)n2[nH]1 | 9 | / | 9 | 4 | 9 | /
O=C(COC(=O)c1ccc(S(=O)(=O)C(F)F)cc1)NC(=O)NC1CCCCC1 | 1 | / | 4 | 12 | -5 | /
Cc1ccc(C(=O)c2ccccc2C(=O)OCC(=O)NCCc2ccc(Cl)cc2Cl)cc1 | 46* | -12 | 3 | 2 | 5 | 49*
NC(=O)Nc1ccc(C(=O)OCC(=O)N2CCc3ccccc3C2)cc1 | 54* | / | -5 | -2 | 0 | 47*
CC(C)=CC(=O)OCC(=O)Nc1ccc(Cl)cn1 | 52* | 13 | 5 | 3 | 5 | 43*
Cc1ccc2nc(NC(=O)CSc3nc(=O)n(CCN(C)C)c4c3CCCC4)sc2c1 | -1 | / | 7 | 5 | 4 | /
CCc1ccc(CNC(=O)C2CCN(S(=O)(=O)N3CCC(C)CC3)CC2)cc1 | 4 | / | 1 | 5 | 4 | /
COc1cccc(N2CCN(C(=O)c3ccc(CS(=O)Cc4ccc(C)cc4)o3)CC2)c1 (stereo not given) | 6 | / | 4 | 4 | 2 | /
CN(C)C1(CNC(=O)C2CCN(S(=O)(=O)c3ccccc3C(F)(F)F)CC2)CCCCC1 | 0 | / | 10 | 5 | -2 | /
